In the library only some 1.9% were active in any assay of this set; here they are far more common.
NadD inh – inhibitors of S. aureus NadD, primary screen, biochemical, colorimetric, uHTS; Nicotinate-nucleotide adenylyltransferase NadD (Staphylococcus aureus N315); purified NadD enzyme, colorimetric absorbance read-out; inhibition, % at 20 µM; 0.78% of 360,000 active; AID 602399, 2012; in the data active means inhibition above about 26%
DSG3 Ab inh – inhibitors of pemphigus antibody binding to DSG3, primary screen, biochemical, bead-based, flow cytometry, scFv-GFP | 0.48% of 310,000 active | Desmoglein-3 (Homo sapiens), P32926 | DSG3-coupled beads, scFv-anti-DSG3-GFP binding; active compounds read low | binding (percent of control), % at 10 µM;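 active means binding more than 3 SD below its plate's average and above zero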;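 further: hits lower antibody fragment binding to DSG3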
Rce1 inhib – yeast Rce1p protease inhibitors, primary screen, biochemical, fluorescence, cell-free homogeneous. CAAX prenyl protease 2 (Saccharomyces cerevisiae (strain ATCC 204508 / S288c)), Q03530. yeast membranes, quenched prenylated peptide cleavage fluorescence. calls only. 0.27% of 290,000 active. AID 2563, 2010;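 active means fall in fluorescence gain of 50% or more versus controls, with final raw signal at or below 3038400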;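 further: plate controls were neutral control wells for no effect and wells lacking membranes for full effect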
Target sequence (Q03530 whole entry, looked up): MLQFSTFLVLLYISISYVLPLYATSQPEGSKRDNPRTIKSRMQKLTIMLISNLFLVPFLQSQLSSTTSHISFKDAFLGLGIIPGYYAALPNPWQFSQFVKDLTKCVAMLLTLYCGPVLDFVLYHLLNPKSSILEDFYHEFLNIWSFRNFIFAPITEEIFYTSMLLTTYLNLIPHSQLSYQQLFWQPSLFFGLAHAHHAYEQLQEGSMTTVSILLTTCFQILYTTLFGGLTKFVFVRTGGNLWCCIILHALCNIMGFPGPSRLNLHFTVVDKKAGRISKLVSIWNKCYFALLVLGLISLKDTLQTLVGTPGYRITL
TbMetRS inhib – T. brucei MetRS inhibitors, primary screen, biochemical, luminescence | 0.4% of 360,000 active | purified T. brucei MetRS, ATP depletion, Kinase-Glo luminescence | inhibition, % at 11.9 µM | AID 624268, 2012;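 active means inhibition above a per-plate cutoff of the control wells' mean inhibition plus 3 SD, cut at about 5.5% in these data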;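 further: 0% = DMSO wells median and 100% = median of wells with control inhibitor compound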
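Material: parasite MetRS enzyme / Replication: singlicate, one well per compound / Signal: luminescence of leftover ATP / Schedule: 2 h aminoacylation at 25 °C after 15 min preincubation / Medium: HEPES-MgCl2-KCl buffer plus DTT, spermine, BSA, pyrophosphatase / Doses: 11.9 µM single point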
core dimer inh – inhibitors of HCV core protein dimerization, primary screen, biochemical, TR-FRET, high-throughput. TR-FRET GST/Flag-core106 dimerization, 1536-well. inhibition, % at 5 µM. 0.33% of 300,000 active;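 active means inhibition above the mean of all tested compounds plus 3 SD, set per screening campaign, cut at about 45% in these data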
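Assay system – GST-tagged and Flag-tagged HCV core protein residues 1-106 · Quantity – core106 proteins, GST 13.5 nM and Flag 17 nM · Benchmarks – unlabelled core106 and no-GST-core106 wells · Read-out basis – percent inhibition of core106 dimerization signal · Detection – time-resolved FRET, ex 340 nm, em 617 and 671 nm · Schedule – 4 h at 22.5 °C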
Numbers without * were called inactive; i = inactive; . = not tested or not shown; + = active, no number.

SMILES	NadD inh	DSG3 Ab inh	Rce1 inhib	TbMetRS inhib	core dimer inh
OCCN(CCO)c1ccc2ccccc2c1	13	109	+	-1	-15
CSc1ccc(CNC(=O)C2CCC(=O)N(CCc3ccc(Cl)cc3)C2)cc1 (configuration not stated)	-2	99	.	0	.
COc1ccc(C(=O)N/C(=C\c2cn(C)c3ccccc23)C(=O)N2CCN(C)CC2)cc1OC	-2	.	i	0	7
CC1CCc2c(sc(NC(=O)c3ccco3)c2C(=O)O)C1 (configuration not stated)	-8	102	i	0	2
COc1cc(OC)cc(C2=Cc3ccccc3C(CC(C)=O)N2c2ccc(-c3cncnc3)cc2)c1 (configuration not stated)	13	.	.	0	.
Cc1ccc2nc(-c3ccccc3)cn2c1	-5	98	+	-3	4
Cc1cc(C)c(S(=O)(=O)/N=C2\C=CC(=O)C(Cl)=C2)c(C)c1	47*	89	.	0	32
C/C(=N\NC(=O)c1ccn(C)n1)c1ccc(NC(=O)C2CCCC2)cc1	1	118	i	-1	-1
CCOC(=O)CSc1nnc(Cn2c(=O)sc3ccccc32)n1C	3	104	i	-1	-1
CCOc1cc(NC(=O)c2cccs2)c(OCC)cc1NC(=O)c1ccccn1	10	81	i	0	14
CC(=O)Nc1ccc(C)cc1	-1	102	.	-1	.
CCC1(c2ccccc2)NC(=O)N(CC(=O)Nc2ccc3c(C)cc(=O)oc3c2)C1=O (configuration not stated)	8	122	+	0	6
CCCCOc1ccc(/C=N/NC(=S)Nc2cccc(C)c2C)cc1	2	2.8*	i	-1	5
COc1ccc(/C=C2\SC(=S)N(CCCC(=O)NNC(=O)c3ccccc3O)C2=O)cc1	38*	101	i	0	8
CSC(=S)N(C)C1CCS(=O)(=O)C1 (configuration not stated)	-4	100	i	0	-2
Cc1cccc(-n2nc3c(c2NC(=O)c2ccco2)CS(=O)C3)c1C (configuration not stated)	-3	100	i	0	-2
CCCn1c(/C=C/c2ccco2)nc2ccccc21	23	108	i	0	51*
COc1cccc(-c2nc(C#N)c(N3CCN(C(=O)c4ccco4)CC3)o2)c1	-5	.	+	-1	13
O=C(c1cn(-c2ccccc2)nc1-c1cccs1)N1CCN(c2ccccn2)CC1	-2	.	+	0	8
COc1ccc(C(=O)NN=C2CCCC2)cc1OC	0	.	i	-1	12
Cc1ccc(/C=C2\SC(=S)N(CCCC(=O)Nc3ccc(O)cc3)C2=O)cc1	0	100	i	0	4
O=C(Nc1ccccc1Cl)N(Cc1nc2ccccc2c(=O)[nH]1)Cc1cccs1	1	91	i	-1	-2
CC(C)c1ccc(/C=C2\SC(=S)N(CCC(=O)NCCCn3ccnc3)C2=O)cc1	12	90	+	-1	5
CN1c2ccccc2-c2nc3ccccc3n2C1c1cccs1 (configuration not stated)	1	100	+	1	1
CCN(CC)CCN(C(=O)c1ccc2ccccc2c1)c1nc2ccc(F)cc2s1	-10	104	+	-1	-3
SMILES	NadD inh	DSG3 Ab inh	Rce1 inhib	TbMetRS inhib	core dimer inh
COc1cccc(C(=O)Nc2ccccc2)c1	-2	102	i	-1	-5
Cc1ccc2sc(NNC(=O)c3cc(-c4cccs4)nc4ccccc34)nc2c1C	.	.	i	.	32
CCCc1cc(=O)[nH]c(SCC(=O)N2CCCC2=O)n1	3	114	i	0	-3
O=C(CCCN1C(=O)c2cccc3cccc(c23)C1=O)N1CCN(c2ccccc2O)CC1	11	100	i	0	19
O=C(COC(=O)c1cccc(S(=O)(=O)N2CCc3ccccc3C2)c1)NCc1ccco1	1	99	i	0	51*
COc1ccc(/C=N/Nc2ncnc3c2[nH]c2ccc(C)cc23)c(OC)c1OC	-5	93	i	0	0
C=C(C)C(=O)Nc1cccc(C2=NOC3(C2)C[C@@H](C(N)=O)N(C(=O)c2ccc(OC)cc2)C3)c1 (some centres not stated)	-10	69*	i	0	-110
O=[N+]([O-])c1ccc2nc(SCc3cn4cccnc4n3)[nH]c2c1	1	87	i	1	-5
O=[N+]([O-])c1ccc(N/N=C/c2ccc(O)c(O)c2O)c(S(=O)(=O)N2CCOCC2)c1	29*	83	.	1	.
CCOc1ccc(OCc2ccc(C(=O)OCc3ccccn3)o2)cc1	-1	40*	i	-1	5
CC(C)c1cc(Nc2cccc(O)c2)cc(C(C)C)c1O	.	.	i	.	53*
COc1ccc(-c2csc(NC(C)c3nc4cc(Cl)c(Cl)cc4n3CCOCCO)n2)cc1 (configuration not stated)	15	104	i	0	-7
COc1ccc(Nc2nc(-c3sc(NC(C)=O)nc3C)cs2)cc1	.	.	i	.	59*
Cc1ccc(OCCN2C(=O)C(=O)c3cc(C)ccc32)cc1	-1	100	+	0	8
C/C(=N\Nc1ccc(S(=O)(=O)Nc2ccc(Cl)cc2)cc1[N+](=O)[O-])c1ccc(N2CCOCC2)cc1	19	98	i	-1	14
CN(CCO)S(=O)(=O)c1ccc2c(c1)C(=NNC(N)=O)c1cc(S(=O)(=O)N(C)CCO)ccc1-2	-1	-5.9*	i	0	-7
CCC(C)Sc1cccc(-c2nc3ccc(Cl)cn3c2NCc2ccccc2)c1 (configuration not stated)	31*	100	i	0	-4
O=C(Cn1nnc2ccccc21)c1ccc(Br)cc1	2	13*	i	0	-3
COc1cc(CN2CCc3c([nH]c4ccccc34)C2)cc(OC)c1	5	160	.	5	2
CC(C)(C)C(=O)Nc1ccccc1C(=O)Nc1cc(Cl)ccc1Cl	-9	102	i	0	-2
CC(C)(Oc1ccc(Cl)cc1)C(=O)NNC(=O)c1ccc(Br)o1	2	118	i	0	.
Cc1ccc(NC(=O)CCc2ccc(S(=O)(=O)NC3CCCCC3)cc2)cc1	-9	113	+	-1	9
COc1ccc(C)cc1NC(=O)C(OC(=O)C1=NNC(=O)CC1)c1ccccc1 (configuration not stated)	-1	97	.	0	.

Screening results as filed in PubChem.
